Data as given in ChEMBL document CHEMBL4321808, “Heteroaryl Phosphonates as Noncovalent Inhibitors of Both Serine- and Metallocarbapenemases” (J Med Chem, 2019).
≈ marks a conversion by molar mass, not a printed value. Each block holds one compound with its values, some of them ahead of it.

Assays:
[1] = Inhibition of N-terminal 6x-His/Sumo-tagged NDM-1 (29 to 270 residues) (unknown origin) expressed in Escherichia coli BL21 (DE3) assessed as reduction in nitrocefin hydrolysis by spectrophotometry; set-up: species or system Bacteria
Procedure, shortened: (§1)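 Metallo-enzyme assay in 50 mM HEPES pH 7.2 with 50 µM zinc sulfate, 0.01% Triton X-100 and 20 µg/mL BSA, 37 °C. NDM-1 was construct 1 with the His/SUMO tag cleaved, at 2 nM; VIM-2 had its His tag TEV-cleaved, at 0.5 nM.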

Escherichia coli [2] = experiment: Antimicrobial activity against Escherichia coli 5980 expressing NDM1 assessed as inhibition of microbial growth incubated for 18 to 20 hrs by CLSI based method; type: organism-based
Procedure, shortened: (§2)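 CLSI broth microdilution in MHBII. Compound tested alone in serial two-fold dilutions, 128–0.12 µg/mL. Inoculum was set to 0.5 McFarland and diluted to about 5×10^5 CFU per well. Plates incubated at 35 °C for 18–20 h. MIC read as the lowest concentration with no visible growth; an un-inoculated plate served as solubility control.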

[3] = biological target: Metallo-beta-lactamase type 2 (Klebsiella pneumoniae) (UniProt C7C422); experiment: Inhibition of NDM-1 in Klebsiella pneumoniae 5979 assessed as potentiation of imipenem-induced antimicrobial activity by measuring imipenem MIC incubated for 18 to 20 hrs by CLSI based method (reference value: <[…] ug/ml)
Chain of Metallo-beta-lactamase type 2 (Klebsiella pneumoniae) (C7C422 whole entry): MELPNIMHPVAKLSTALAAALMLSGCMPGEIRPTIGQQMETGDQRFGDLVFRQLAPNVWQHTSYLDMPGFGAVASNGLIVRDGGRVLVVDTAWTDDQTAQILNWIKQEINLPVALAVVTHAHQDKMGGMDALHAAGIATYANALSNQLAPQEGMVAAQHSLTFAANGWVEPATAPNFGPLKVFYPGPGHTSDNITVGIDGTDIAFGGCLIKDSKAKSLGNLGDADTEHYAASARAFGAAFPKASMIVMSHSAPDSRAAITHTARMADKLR

Escherichia coli [4] = experiment: Inhibition of NDM-1 in Escherichia coli 5980 assessed as potentiation of imipenem-induced antimicrobial activity by measuring imipenem MIC incubated for 18 to 20 hrs by CLSI based method (reference value: 8 ug/ml)
Procedure, shortened: (§3)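 CLSI broth microdilution in MHBII. […] Inoculum about 5×10^5 CFU per well, incubated at 35 °C for 18–20 h. Imipenem MIC read as absence of visible growth.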

Enterobacter cloacae [5] = experiment: Antimicrobial activity against Enterobacter cloacae 5981 expressing NDM1 assessed as inhibition of microbial growth incubated for 18 to 20 hrs by CLSI based method; type: functional; procedure, shortened: as §2
Klebsiella pneumoniae [6] = experiment: Antimicrobial activity against Klebsiella pneumoniae 5979 expressing NDM1 assessed as inhibition of microbial growth incubated for 18 to 20 hrs by CLSI based method; type: organism-based; procedure, shortened: as §2
Pseudomonas aeruginosa [7] = experiment: Antimicrobial activity against Pseudomonas aeruginosa 4698 expressing VIM2 assessed as inhibition of microbial growth incubated for 18 to 20 hrs by CLSI based method; type: organism-based; procedure, shortened: as §2
[8] = Inhibition of N-terminal 6x-His-tagged VIM-2 (unknown origin) expressed in Escherichia coli Rosetta 2 (DE3) assessed as reduction in nitrocefin hydrolysis by spectrophotometry; set-up: species or system Bacteria
Procedure, shortened: as §1, with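 “nM. Nitrocefin hydrolysis read at 486 nm; IC50 from sigmoidal fit, Ki by Cheng-Prusoff; mostly duplicate.” for “nM.”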

Enterobacter cloacae [9] = experiment: Inhibition of NDM-1 in Enterobacter cloacae 5981 assessed as potentiation of imipenem-induced antimicrobial activity by measuring imipenem MIC incubated for 18 to 20 hrs by CLSI based method (reference value: 2 ug/ml); procedure, shortened: as §3
Klebsiella pneumoniae [10] = experiment: Antimicrobial activity against Klebsiella pneumoniae 4683 expressing KPC2 assessed as inhibition of microbial growth incubated for 18 to 20 hrs by CLSI based method; type: organism-based; procedure, shortened: as §2
[11] = biological target: Metallo-beta-lactamase type 2 (Klebsiella pneumoniae) (UniProt C7C422); experiment: Inhibition of NDM-1 in Klebsiella pneumoniae 5979 assessed as potentiation of ceftazidime-induced antimicrobial activity by measuring ceftazidime MIC incubated for 18 to 20 hrs by CLSI based method
Procedure, shortened: (§4)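 CLSI broth microdilution in MHBII. Avibactam fixed at 4 µg/mL with ceftazidime at 64–0.006 µg/mL. Inoculum about 5×10^5 CFU per well, incubated at 35 °C for 18–20 h. Ceftazidime MIC read as absence of visible growth.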

[12] = biological target: Beta-lactamase VIM-2 (Pseudomonas aeruginosa) (UniProt Q9K2N0); experiment: Inhibition of VIM-2 in Pseudomonas aeruginosa 4698 assessed as potentiation of ceftazidime-induced antimicrobial activity by measuring ceftazidime MIC incubated for 18 to 20 hrs by CLSI based method; procedure, shortened: as §4
Enterobacter cloacae [13] = experiment: Inhibition of NDM-1 in Enterobacter cloacae 5981 assessed as potentiation of ceftazidime-induced antimicrobial activity by measuring ceftazidime MIC incubated for 18 to 20 hrs by CLSI based method; procedure, shortened: as §4
Escherichia coli [14] = experiment: Inhibition of NDM-1 in Escherichia coli 5980 assessed as potentiation of ceftazidime-induced antimicrobial activity by measuring ceftazidime MIC incubated for 18 to 20 hrs by CLSI based method; procedure, shortened: as §4
Klebsiella pneumoniae [15] = experiment: Inhibition of KPC2 in Klebsiella pneumoniae 4683 assessed as potentiation of ceftazidime-induced antimicrobial activity by measuring ceftazidime MIC incubated for 18 to 20 hrs by CLSI based method; procedure, shortened: as §4
Pseudomonas aeruginosa [16] = experiment: Antimicrobial activity against efflux positive Pseudomonas aeruginosa 4402 expressing VIM2 assessed as inhibition of microbial growth incubated for 18 to 20 hrs in presence of imipenem by CLSI based method; type: functional
[17] = Kinetic solubility in pH 7.4 PBS; type: physicochemical; conditions: buffer
Pseudomonas aeruginosa [18] = experiment: Antimicrobial activity against Pseudomonas aeruginosa 4129 expressing NDM1 assessed as inhibition of microbial growth incubated for 18 to 20 hrs in presence of imipenem by CLSI based method; type: functional
[19] = Apparent permeability from apical to basolateral side in MDCK-MDR1 cells; type: ADME, cell-based, Canis lupus familiaris; conditions: dog
[20] = Cytotoxicity in HEK293T cells assessed as cell recovery rate at 100 ug/ml incubated for 48 hrs by MTT assay relative to control; type: cell-based, HEK-293T; conditions: human, read-out: Activity
Procedure, shortened: (§5)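 HEK293T cells grown in DMEM with 10% FBS and 1% penicillin/streptomycin. Compounds in DMSO were tested at 200–3.125 µg/mL, two-fold dilutions, for 48 h at 37 °C, 5% CO2. Viability by MTT, read at OD 570 nm; percent recovery calculated against solvent-only controls.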

Klebsiella pneumoniae [21] = experiment: Inhibition of KPC2 in Klebsiella pneumoniae C2 assessed as potentiation of imipenem-induced antimicrobial activity by measuring imipenem MIC incubated for 18 to 20 hrs by CLSI based method (reference value: 512 ug/ml)
[22] = Cytotoxicity in HEK293T cells assessed as cell recovery rate at 200 ug/ml incubated for 48 hrs by MTT assay relative to control; type: cell-based, HEK-293T; conditions: human, read-out: Activity; procedure, shortened: as §5
Pseudomonas aeruginosa [23] = experiment: Antimicrobial activity against Pseudomonas aeruginosa 4135 expressing KPC2 assessed as inhibition of microbial growth incubated for 18 to 20 hrs in presence of imipenem by CLSI based method; type: functional
[24] = Permeability in MDCK-MDR1 cells assessed as drug recovery; type: ADME, cell-based, Canis lupus familiaris; conditions: dog
[25] = Half life in mouse liver microsomes; type: ADME, Microsome
Klebsiella pneumoniae [26] = experiment: Antimicrobial activity against Klebsiella pneumoniae C2 expressing KPC2 assessed as inhibition of microbial growth incubated for 18 to 20 hrs in presence of imipenem by CLSI based method; type: functional
Pseudomonas aeruginosa [27] = experiment: Inhibition of KPC2 in Pseudomonas aeruginosa 4135 assessed as potentiation of ceftazidime-induced antimicrobial activity by measuring ceftazidime MIC incubated for 18 to 20 hrs by CLSI based method (reference value: […] ug/ml)
[28] = Inhibition of N-terminal 6x-His-tagged Klebsiella pneumoniae KPC2 (25 to 293 residues) assessed as reduction in nitrocefin hydrolysis by spectrophotometry
Procedure, shortened: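 Purified recombinant KPC-2 at 1 nM in 100 mM Tris-HCl pH 7.0 with 0.01% Triton X-100, 37 °C, reaction started by enzyme. IC50 from sigmoidal fit; Ki by Cheng-Prusoff using the nitrocefin Km. Run in duplicate, or once or in triplicate for some compounds.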

Pseudomonas aeruginosa [29] = experiment: Antimicrobial activity against efflux positive Pseudomonas aeruginosa 4177 expressing NDM1 assessed as inhibition of microbial growth incubated for 18 to 20 hrs in presence of imipenem by CLSI based method; type: functional
[30] = Intrinsic clearance in mouse liver microsomes; type: ADME, Microsome
Pseudomonas aeruginosa [31] = experiment: Inhibition of NDM1 in efflux positive Pseudomonas aeruginosa 4177 assessed as potentiation of ceftazidime-induced antimicrobial activity by measuring ceftazidime MIC incubated for 18 to 20 hrs by CLSI based method (reference value: 128 ug/ml)
Procedure, shortened: (§6)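 CLSI broth microdilution in MHBII. Standardized inoculum was a 0.5 McFarland suspension diluted to about 5×10^5 CFU per well. Ceftazidime was tested over 64–0.006 µg/mL, with avibactam fixed at 4 µg/mL as the positive control.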

[32] = biological target: Beta-lactamase VIM-2 (Pseudomonas aeruginosa) (UniProt Q9K2N0); experiment: Inhibition of VIM-2 in efflux positive Pseudomonas aeruginosa 4402 assessed as potentiation of ceftazidime-induced antimicrobial activity by measuring ceftazidime MIC incubated for 18 to 20 hrs by CLSI based method (reference value: 32 ug/ml); procedure, shortened: as §6
Pseudomonas aeruginosa [33] = experiment: Inhibition of NDM1 in Pseudomonas aeruginosa 4129 assessed as potentiation of ceftazidime-induced antimicrobial activity by measuring ceftazidime MIC incubated for 18 to 20 hrs by CLSI based method (reference value: 128 ug/ml); procedure, shortened: as §6
[34] = Apparent permeability from basolateral to apical side in MDCK-MDR1 cells; type: ADME, cell-based, Canis lupus familiaris; conditions: dog
[35] = biological target: Beta-lactamase VIM-2 (Pseudomonas aeruginosa) (UniProt Q9K2N0); experiment: Inhibition of VIM-2 in Pseudomonas aeruginosa 4882 assessed as potentiation of imipenem-induced antimicrobial activity by measuring imipenem MIC incubated for 18 to 20 hrs by CLSI based method (reference value: 32 ug/ml)
Pseudomonas aeruginosa [36] = experiment: Antimicrobial activity against Pseudomonas aeruginosa 4882 expressing VIM2 assessed as inhibition of microbial growth incubated for 18 to 20 hrs in presence of imipenem by CLSI based method; type: functional
Klebsiella pneumoniae [37] = conditions: 4683
[38] = biological target: Beta-lactamase VIM-2 (Pseudomonas aeruginosa) (UniProt Q9K2N0); conditions: 4698

MIC (Escherichia coli [2]): > 128 µg/mL
MIC [3]: 32 µg/mL
MIC (Escherichia coli [4]): 2 µg/mL
MIC (Enterobacter cloacae [5]): > 128 µg/mL
MIC (Klebsiella pneumoniae [6]): > 128 µg/mL
MIC (Pseudomonas aeruginosa [7]): > 128 µg/mL
MIC (Enterobacter cloacae [9]): 2 µg/mL
MIC (Klebsiella pneumoniae [10]): > 128 µg/mL
Structure (SMILES): Cc1cc(Br)c2c(CP(=O)(O)O)cc(=O)oc2c1
Ki ([1]; read-out: Ki): 34.2 µM
Ki [8]: 1200 nM

MIC [11]: 4 µg/mL
MIC [12]: 4 µg/mL
MIC (Enterobacter cloacae [13]): 4 µg/mL
MIC (Escherichia coli [14]): 4 µg/mL
MIC (Klebsiella pneumoniae [15]): 4 µg/mL
Structure (SMILES): NC(=O)[C@@H]1CC[C@@H]2CN1C(=O)N2OS(=O)(=O)O

Structure (SMILES): Cc1cc(C)c2c(CP(=O)(O)O)cc(=O)oc2c1
Ki ([1]; read-out: Ki): 33.8 µM
Ki [8]: 820 nM

Structure (SMILES): COc1ccc2c(CP(=O)(O)O)cc(=O)oc2c1
Ki ([1]; read-out: Ki): 124 µM
Ki [8]: 2100 nM

Structure (SMILES): O=c1cc(CP(=O)(O)O)c2c(Br)cc(Br)cc2[nH]1
MIC (Pseudomonas aeruginosa [16]): 128 µg/mL
Kinetic_solubility [17]: 241 µM
Ki ([1]; read-out: Ki): 31.4 µM
MIC (Pseudomonas aeruginosa [18]): 128 µg/mL
Papp [19]: < 0.7 ×10⁻⁶ cm/s
viability at 48 h, 100 ug/ml [20]: 88%
MIC (Klebsiella pneumoniae [21]): 4 to 16 µg/mL
viability at 48 h, 200 ug/ml [22]: 70%
MIC (Pseudomonas aeruginosa [23]): 128 µg/mL
Drug recovery [24]: 91%
t1/2 [25]: > 120 min
MIC (Klebsiella pneumoniae [26]): 16 to 128 µg/mL
MIC (Pseudomonas aeruginosa [27]): 2 µg/mL
Ki [28]: 20 nM
Ki [8]: 316 nM
MIC (Pseudomonas aeruginosa [29]): 128 µg/mL
CLH [30]: < 11.6 µL/min/mg
MIC (Pseudomonas aeruginosa [31]): 32 µg/mL
MIC [32]: 4 µg/mL
MIC (Pseudomonas aeruginosa [33]): 8 µg/mL
Papp [34]: < 0.2 ×10⁻⁶ cm/s
MIC [35]: 2 µg/mL
MIC (Pseudomonas aeruginosa [36]): 128 µg/mL

Ki [28]: 326000 nM
Structure (SMILES): O=P(O)(O)Cc1ccnc2ccccc12
Ki [1]: Not Active
Ki [8]: 30300 nM

Structure (SMILES): C[C@H]1O[C@@H](O[C@H]2[C@@H](O)C[C@H](O[C@H]3[C@@H](O)C[C@H](O[C@H]4CC[C@@]5(C)[C@H](CC[C@@H]6[C@@H]5C[C@@H](O)[C@]5(C)[C@@H](C7=CC(=O)OC7)CC[C@]65O)C4)O[C@@H]3C)O[C@@H]2C)C[C@H](O)[C@@H]1O [DIGOXIN]
Drug recovery [24]: 105%

Kinetic_solubility [17]: 193 µM
MIC (Escherichia coli [2]): > 128 µg/mL
MIC [3]: 64 µg/mL
MIC (Escherichia coli [4]): 2 µg/mL
MIC (Enterobacter cloacae [5]): > 128 µg/mL
MIC (Klebsiella pneumoniae [37]): 1 µg/mL (≈ 3.74 µM)
MIC [38]: > 64 µg/mL
MIC (Klebsiella pneumoniae [6]): > 128 µg/mL
Ki [28]: 2200 nM
MIC (Pseudomonas aeruginosa [7]): > 128 µg/mL
MIC (Enterobacter cloacae [9]): 2 µg/mL
MIC (Klebsiella pneumoniae [10]): > 128 µg/mL
Structure (SMILES): Cc1cc(C)c2c(CP(=O)(O)O)cc(=O)[nH]c2c1
Ki ([1]; read-out: Ki): 56.2 µM
Ki [8]: 3400 nM
